PvdQ inh = P. aeruginosa PvdQ acylase inhibitors, primary screen, biochemical, fluorescence, plate reader and imaging, single point; purified PvdQ acylase; 0.063% of 340,000 active; PvdQ acylase [Pseudomonas aeruginosa LESB58]; AID 488965, 2010; inhibition, % at 10 µM; in the data active = inhibition above about 30%, passing the limit was not always enough;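 note: 0% = vehicle neutral wells and 100% = reference inhibitor wells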
IMP-1 inh = IMP-1 metallo-beta-lactamase inhibitors, primary screen, biochemical, epi-absorbance readout, Pseudomonas aeruginosa enzyme; 0.45% of 290,000 active; purified IMP-1, nitrocefin hydrolysis, epi-absorbance fluorescence; inhibition, % at 5.6 µM; AID 1556, 2009;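 active = inhibition above the mean plus 3 SD of all compounds in the same screening run, cut at about 4.5% in these data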;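 note: 0% = IMP-1 with DMSO and 100% = DMSO wells lacking enzyme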
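Assay system: purified recombinant IMP-1 beta-lactamase. Input: IMP-1 0.2 nM before substrate addition. Buffer or medium: Zinc- and detergent-supplemented HEPES buffer, pH 7.1. Schedule: 25 °C, 15 min preincubation, 25 min reaction. Signal: Epi-absorbance fluorescence, 480 nm excitation, 530 nm emission. Evaluation: percent inhibition from optical density relative to buffer-blank wells.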
PLCg1 inh = PLC-gamma1 enzyme inhibitors, primary screen, biochemical, fluorescence, purified enzyme. fluorogenic substrate. AID 720700, 2013. 1-phosphatidylinositol 4,5-bisphosphate phosphodiesterase gamma-1 (Homo sapiens), P19174. 0.84% of 370,000 active. inhibition, % at 12.2 µM; in the data active = inhibition above about 9.5%
Target sequence (P19174 whole entry, looked up): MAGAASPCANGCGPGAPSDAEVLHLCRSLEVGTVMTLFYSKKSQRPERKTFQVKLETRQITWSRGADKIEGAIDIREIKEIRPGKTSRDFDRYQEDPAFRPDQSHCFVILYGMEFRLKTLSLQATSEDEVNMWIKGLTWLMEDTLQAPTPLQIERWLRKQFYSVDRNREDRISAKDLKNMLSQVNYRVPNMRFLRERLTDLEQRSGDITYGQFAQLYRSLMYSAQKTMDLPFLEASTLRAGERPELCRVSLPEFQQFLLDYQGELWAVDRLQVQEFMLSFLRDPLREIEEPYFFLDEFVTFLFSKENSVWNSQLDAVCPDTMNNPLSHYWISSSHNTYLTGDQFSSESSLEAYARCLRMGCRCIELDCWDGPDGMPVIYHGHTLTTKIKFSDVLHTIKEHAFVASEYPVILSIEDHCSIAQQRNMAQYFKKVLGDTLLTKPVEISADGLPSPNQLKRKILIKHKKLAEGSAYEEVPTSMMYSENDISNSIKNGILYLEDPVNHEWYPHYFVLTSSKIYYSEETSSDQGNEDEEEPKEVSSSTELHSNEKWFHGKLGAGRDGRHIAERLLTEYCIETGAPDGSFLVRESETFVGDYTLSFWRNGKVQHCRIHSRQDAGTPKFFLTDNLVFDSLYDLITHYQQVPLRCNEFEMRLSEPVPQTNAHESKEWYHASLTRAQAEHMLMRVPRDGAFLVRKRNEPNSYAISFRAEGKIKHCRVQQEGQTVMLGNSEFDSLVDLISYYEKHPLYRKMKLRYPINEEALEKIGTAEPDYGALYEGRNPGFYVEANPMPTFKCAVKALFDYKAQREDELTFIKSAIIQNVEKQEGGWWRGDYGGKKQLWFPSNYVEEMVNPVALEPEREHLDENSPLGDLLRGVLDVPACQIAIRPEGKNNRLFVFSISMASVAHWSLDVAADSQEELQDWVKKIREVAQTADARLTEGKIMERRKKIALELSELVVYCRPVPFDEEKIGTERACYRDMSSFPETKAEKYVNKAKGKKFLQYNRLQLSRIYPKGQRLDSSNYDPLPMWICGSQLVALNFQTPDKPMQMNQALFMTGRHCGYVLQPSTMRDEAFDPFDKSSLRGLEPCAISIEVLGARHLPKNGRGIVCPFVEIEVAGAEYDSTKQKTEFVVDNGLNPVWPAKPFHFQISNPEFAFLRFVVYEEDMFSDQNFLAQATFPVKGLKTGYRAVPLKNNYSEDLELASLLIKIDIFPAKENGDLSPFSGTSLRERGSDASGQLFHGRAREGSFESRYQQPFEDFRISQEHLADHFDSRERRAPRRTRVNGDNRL
VIM-2 inh = VIM-2 metallo-beta-lactamase inhibitors, primary screen, biochemical, epi-absorbance readout, Pseudomonas aeruginosa enzyme; 0.89% of 290,000 active; purified VIM-2, nitrocefin hydrolysis, epi-absorbance fluorescence; AID 1527, 2009; inhibition, % at 5.6 µM;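 active = inhibition above the mean of all tested compounds plus 3 SD, cutoff set per screening run, cut at about 7.5% in these data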;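 note: red hydrolysis product quenches plate fluorescence so inhibitors raise well fluorescence; 0% = enzyme with DMSO and 100% = DMSO without enzyme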
PLC-beta3 inh = human PLC-beta3 inhibitors, primary screen, biochemical, fluorescence; Purified PLC-beta3, fluorogenic substrate; 1-phosphatidylinositol 4,5-bisphosphate phosphodiesterase beta-3 (Homo sapiens), Q01970; 0.18% of 370,000 active; inhibition, % at 12.2 µM; AID 720704, 2013;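 note: 0% = median of compound wells on plate and 100% = full blocker control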
PLCgamma1 ctr = PLC-gamma1 enzyme inhibitors, counter-screen for PLC-beta3 inhibitor project, biochemical, fluorescence; shares compounds with PLCg1 inh; purified PLC-gamma1, fluorogenic substrate; inhibition, % at 12.3 µM; 3.1% of 3,300 active; AID 743258, 2014; in the data active = inhibition above about 9.5%
PLCb3 confirm = PLC-beta3 inhibitor confirmation, biochemical, fluorescence, purified enzyme. shares compounds with PLCg1 inh. fluorogenic substrate fluorescence. inhibition, % at 12.3 µM. 1% of 3,300 active
An asterisk follows results filed as active. An excerpt weighted towards active compounds, which were near 2% of everything screened. Cut-off read from the data, not from the text of the source, unless noted: active = inhibition above about 11%; inactive = the rest.

How did Cc1ccc(O)c(C=Nc2cc(C)ccc2O)c1 do in these assays?
PvdQ inh: -2.1; IMP-1 inh: -0.3; VIM-2 inh: 0.8

Results for COc1ccccc1CNC(=O)C1CCC(=O)N(CCCN2CCCC2=O)C1 (stereo unspecified) ?
PvdQ inh: -14.7; IMP-1 inh: 2.2; PLCg1 inh: 9.9*; VIM-2 inh: -1.4; PLC-beta3 inh: 2.1; PLCgamma1 ctr: -4.3; PLCb3 confirm: -1.7

How did CC1(C)Cc2ccccc2C(/C(=N/O)C(N)=O)=N1 do in these assays?
PvdQ inh: -8.9; IMP-1 inh: -3.0; PLCg1 inh: 11.4*; VIM-2 inh: -0.8; PLC-beta3 inh: 5.2; PLCgamma1 ctr: 2.1; PLCb3 confirm: 1.4

How did CC(C)C(c1nnnn1Cc1ccco1)N1CCN(c2cccc(Cl)c2)CC1 (stereo unspecified) do in these assays?
PvdQ inh: -17.4; IMP-1 inh: 0.2; PLCg1 inh: 12.4*; VIM-2 inh: 0.0; PLC-beta3 inh: 1.8; PLCgamma1 ctr: -4.6; PLCb3 confirm: -5.8

How did O=C1CC(c2ccccc2)=NO1 do in these assays?
PvdQ inh: 2.4; PLCg1 inh: -0.6; PLC-beta3 inh: -3.1

Results for CCC(=O)Nc1c2c(nn1-c1ccc(OC)cc1)CSC2 ?
PvdQ inh: -8.7; IMP-1 inh: -1.7; PLCg1 inh: -1.8; VIM-2 inh: -0.7; PLC-beta3 inh: -4.7

Results for CCC(C)N(Cc1ccc(OC)cc1OC)S(=O)(=O)c1cc(Br)ccc1Br (stereo unspecified) ?
PLCg1 inh: 2.8; PLC-beta3 inh: 2.9

What do the screens show for `COc1ccc(OC)c(NC(=O)COC(=O)C2CCCCC2)c1`?
PvdQ inh: -16.4; PLCg1 inh: 10.4*; PLC-beta3 inh: 12.2*; PLCgamma1 ctr: -1.7; PLCb3 confirm: 0.8

What do the screens show for `CCN(C(=O)CSc1nnc(NCc2ccccc2)s1)C1CCS(=O)(=O)C1` (stereo unspecified)?
PvdQ inh: -17.9; IMP-1 inh: -4.8; PLCg1 inh: 11.5*; VIM-2 inh: -4.0; PLC-beta3 inh: 6.2; PLCgamma1 ctr: -1.2; PLCb3 confirm: 4.4

How did CC1=NNC(=O)C1C(c1ccc(Cl)cc1)C(C#N)C#N (stereo unspecified) do in these assays?
IMP-1 inh: -1.6; PLCg1 inh: -1.6; VIM-2 inh: 0.1; PLC-beta3 inh: -3.3

Results for Cc1ccc(/C=N/NC(=O)C[n+]2ccccc2)s1 ?
PvdQ inh: -14.0; IMP-1 inh: -1.4; PLCg1 inh: 1.2; VIM-2 inh: -0.5; PLC-beta3 inh: 0.3

What do the screens show for `Cn1c(SCc2ccccn2)nnc1-c1cnccn1`?
PvdQ inh: -10.8; IMP-1 inh: -2.5; PLCg1 inh: 2.8; VIM-2 inh: -3.4; PLC-beta3 inh: -2.0

What do the screens show for `CCC1Oc2ccccc2N(CC(=O)N2CCCC2)C1=O` (stereo unspecified)?
PLCg1 inh: 9.7*; PLC-beta3 inh: 8.0; PLCgamma1 ctr: -2.0; PLCb3 confirm: -0.1

What do the screens show for `CCn1nc(C)c(NC(=O)CSc2nnc(-c3ccco3)n2C)c1C`?
PvdQ inh: 6.6; IMP-1 inh: -2.5; PLCg1 inh: 7.3; VIM-2 inh: -1.9; PLC-beta3 inh: 10.9*; PLCgamma1 ctr: -2.1; PLCb3 confirm: 2.2
